Assay results as given in ChEMBL document CHEMBL4020705, “Investigation of aryl isonitrile compounds with potent, broad-spectrum antifungal activity” (Bioorg Med Chem, 2017).
Values after ≈ are worked out from the molar mass of the structure shown.

Legend:
[1] = system: Candida albicans; experiment: Antifungal activity against Candida albicans NR-29448 after 44 hrs by broth dilution assay; format: functional; details: NR-29448, 44 h
Outline: (§1)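 Yeast broth microdilution per CLSI M27-A3, in RPMI-1640. Incubation is at 37 °C for at least 44 h. MIC is the lowest concentration with no visible growth, read by eye.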

[2] = system: Candida albicans; experiment: Fungicidal activity against Candida albicans NR-29448 after 18 hrs; format: functional; details: NR-29448, 18 h, read-out: MFC99.9
Outline: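 Starting from the MIC plate, 5 μL aliquots are taken from wells with no growth and spotted onto YPD agar. After 18 h at 37 °C, MFC is recorded as the concentration giving a >99.9% decrease in CFU.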

[3] = system: Aspergillus fumigatus; experiment: Antifungal activity against Aspergillus fumigatus NR-35302 after 44 hrs by broth dilution assay; details: NR-35302, 44 h
[4] = system: Aspergillus brasiliensis; experiment: Antifungal activity against Aspergillus brasiliensis ATCC 16404 after 44 hrs by broth dilution assay; details: ATCC 16404, 44 h
[5] = system: Aspergillus niger; experiment: Antifungal activity against Aspergillus niger ATCC 16888 after 44 hrs by broth dilution assay; details: ATCC 16888, 44 h
[6] = system: Cryptococcus gattii species complex; experiment: Antifungal activity against Cryptococcus gattii NR-43208 after 68 hrs by broth dilution assay; format: functional, Cryptococcus bacillisporus; details: NR-43208, 68 h
Outline: (§2)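 Cryptococcus MIC follows CLSI M27-A3 broth dilution in RPMI-1640. Incubation is at 37 °C for 68 h, and the MIC is read by visual inspection.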

[7] = system: Candida albicans; experiment: Antifungal activity against Candida albicans ATCC 29351 after 44 hrs by broth dilution assay; format: functional; details: ATCC 29351, 44 h; outline: as §1
[8] = system: HRT-18 cell line; experiment: Cytotoxicity against human HRT18 cells assessed as cell viability at 128 uM after 2 hrs by MTS assay; format: cell-based; details: hrt-18, 2 h
Outline: (§3)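 HRT-18 cells are grown in RPMI-1640 with 10% fetal horse serum at 37 °C, 5% CO2. Compounds are added in triplicate for 2 h, with DMSO-matched vehicle controls. MTS is then added for 4 h and absorbance read at 490 nm. Viability is given as % of DMSO control, mean ± SD. Two-way ANOVA with Dunnett's test.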

[9] = system: HRT-18 cell line; experiment: Cytotoxicity against human HRT18 cells assessed as cell viability at 256 uM after 2 hrs by MTS assay; format: cell-based; details: hrt-18, 2 h; outline: as §3
[10] = system: Candida albicans; experiment: Antifungal activity against Candida albicans ATCC 27365 after 44 hrs by broth dilution assay; format: functional; details: ATCC 27365, 44 h; outline: as §1
[11] = system: Candida tropicalis; experiment: Antifungal activity against Candida tropicalis ATCC 1369 after 44 hrs by broth dilution assay; format: functional; details: ATCC 1369, 44 h; outline: as §1
[12] = system: Aspergillus niger; experiment: Antifungal activity against Aspergillus niger ATCC 6275 after 44 hrs by broth dilution assay; details: ATCC 6275, 44 h
[13] = system: Candida parapsilosis; experiment: Antifungal activity against Candida parapsilosis ATCC 22019 after 44 hrs by broth dilution assay; format: functional; details: Lodderomyces parapsilosis, ATCC 22019, 44 h; outline: as §1
[14] = system: Nakaseomyces glabratus; experiment: Antifungal activity against Candida glabrata ATCC MYA-2950 after 44 hrs by broth dilution assay; format: functional; details: ATCC MYA-2950, 44 h; outline: as §1
[15] = system: Candida albicans; experiment: Antifungal activity against Candida albicans NR-29368 after 44 hrs by broth dilution assay; format: functional; details: NR-29368, 44 h; outline: as §1
[16] = system: Candida tropicalis; experiment: Antifungal activity against Candida tropicalis ATCC 13803 after 44 hrs by broth dilution assay; format: functional; details: ATCC 13803, 44 h; outline: as §1
[17] = system: Pichia kudriavzevii; experiment: Antifungal activity against Candida krusei ATCC 34135 after 44 hrs by broth dilution assay; format: functional; details: ATCC 34135, 44 h; outline: as §1
[18] = system: Nakaseomyces glabratus; experiment: Antifungal activity against Candida glabrata ATCC 66032 after 44 hrs by broth dilution assay; format: functional; details: ATCC 66032, 44 h; outline: as §1
[19] = system: Candida albicans; experiment: Antifungal activity against Candida albicans NR-29446 after 44 hrs by broth dilution assay; format: functional; details: NR-29446, 44 h; outline: as §1
[20] = system: Candida albicans; experiment: Antifungal activity against Candida albicans ATCC 64124 after 44 hrs by broth dilution assay; format: functional; details: ATCC 64124, 44 h; outline: as §1
[21] = system: Aspergillus fumigatus; experiment: Antifungal activity against Aspergillus fumigatus NR-35301 after 44 hrs by broth dilution assay; details: NR-35301, 44 h
[22] = system: Pichia kudriavzevii; experiment: Antifungal activity against Candida krusei ATCC 14243 after 44 hrs by broth dilution assay; format: functional; details: ATCC 14243, 44 h; outline: as §1
[23] = system: Candida albicans; experiment: Antifungal activity against Candida albicans ATCC MYA 573 after 44 hrs by broth dilution assay; format: functional; details: ATCC MYA 573, 44 h; outline: as §1
[24] = system: Cryptococcus gattii species complex; experiment: Antifungal activity against Cryptococcus gattii NR-43209 after 68 hrs by broth dilution assay; format: functional, Cryptococcus bacillisporus; details: NR-43209, 68 h; outline: as §2
[25] = system: Cryptococcus neoformans; experiment: Antifungal activity against Cryptococcus neoformans NR-41292 after 68 hrs by broth dilution assay; format: functional; details: NR-41292, 68 h; outline: as §2

Compound: CC/C(=C\c1ccccc1)c1ccccc1
- MIC [1]: > 64 µM
- MFC [2]: > 64 µM

Compound: N#Cc1ccccc1/C=C/c1ccccc1
- MIC [1]: > 64 µM
- MFC [2]: > 64 µM

Compound: Nc1ccccc1/C=C/c1ccccc1
- MIC [1]: 64 µM (≈ 12.5 µg/mL)

Compound: N#Cc1ccc(/C=C/c2ccccc2)cc1
- MIC [3]: 32 µM (≈ 6.57 µg/mL)
- MIC [4]: > 64 µM
- MIC [5]: > 64 µM
- MIC [6]: ≤ 0.5 µM
- MIC [7]: 1 µM (≈ 0.205 µg/mL)
- Activity [8]: Non-Toxic
- Activity [9]: Non-Toxic
- MIC [10]: 1 µM (≈ 0.205 µg/mL)
- MIC [11]: 16 µM (≈ 3.28 µg/mL)
- MIC [12]: > 64 µM
- MIC [13]: 2 µM (≈ 0.411 µg/mL)
- MIC [1]: 2 µM (≈ 0.411 µg/mL)
- MIC [14]: 8 µM (≈ 1.64 µg/mL)
- MIC [15]: 2 µM (≈ 0.411 µg/mL)
- MIC [16]: 4 µM (≈ 0.821 µg/mL)
- MIC [17]: 16 µM (≈ 3.28 µg/mL)
- MIC [18]: 8 µM (≈ 1.64 µg/mL)
- MIC [19]: 1 µM (≈ 0.205 µg/mL)
- MIC [20]: 2 µM (≈ 0.411 µg/mL)
- MIC [21]: 64 µM (≈ 13.1 µg/mL)
- MFC [2]: > 64 µM
- MIC [22]: 32 µM (≈ 6.57 µg/mL)
- MIC [23]: 1 µM (≈ 0.205 µg/mL)
- MIC [24]: ≤ 0.5 µM
- MIC [25]: ≤ 0.5 µM

Compound: CC/C(=C\c1ccccc1C#N)c1ccc(OC)cc1
- MIC [1]: > 64 µM
- MFC [2]: > 64 µM

Compound: COc1cccc(/C=C/c2ccccc2C#N)c1
- MIC [1]: 16 µM (≈ 3.76 µg/mL)

Compound: N#Cc1ccccc1/C=C/c1ccc([N+](=O)[O-])cc1
- MIC [1]: 8 µM (≈ 2 µg/mL)
- MFC [2]: 64 µM (≈ 16 µg/mL)

Compound: CCCCc1ccc(/C=C/c2ccccc2C#N)cc1
- MIC [1]: 8 µM (≈ 2.09 µg/mL)
- MFC [2]: 64 µM (≈ 16.7 µg/mL)

Compound: N#Cc1cccc(/C=C/c2ccccc2)c1
- MIC [1]: 4 µM (≈ 0.821 µg/mL)
- MFC [2]: 32 µM (≈ 6.57 µg/mL)

Compound: N#Cc1ccccc1C=C1CCCCC1
- MIC [1]: 4 µM (≈ 0.789 µg/mL)
- MFC [2]: > 64 µM

Compound: COc1ccc(/C=C/c2ccccc2C#N)cc1
- MIC [1]: 1 µM (≈ 0.235 µg/mL)
- MFC [2]: > 64 µM

Compound: C/C(=C\c1ccccc1C#N)c1ccccc1
- MIC [1]: 8 µM (≈ 1.75 µg/mL)
- MFC [2]: > 64 µM

Compound: N#Cc1ccccc1/C=C/c1ccc(F)cc1
- MIC [1]: 64 µM (≈ 14.3 µg/mL)

Compound: N#Cc1ccccc1-c1ccccc1
- MIC [1]: 0.5 µM (≈ 0.0896 µg/mL)
- MFC [2]: > 64 µM

Compound: OC(Cn1cncn1)(Cn1cncn1)c1ccc(F)cc1F [FLUCONAZOLE]
- MIC [3]: > 64 µM
- MIC [4]: > 64 µM
- MIC [5]: > 64 µM
- MIC [6]: 8 µM (≈ 2.45 µg/mL)
- MIC [7]: ≤ 0.5 µM
- MIC [10]: 1 µM (≈ 0.306 µg/mL)
- MIC [11]: > 64 µM
- MIC [12]: > 64 µM
- MIC [1]: 0.5 µM (≈ 0.153 µg/mL)
- MIC [14]: > 64 µM
- MIC [15]: > 64 µM
- MIC [16]: > 64 µM
- MIC [17]: 64 µM (≈ 19.6 µg/mL)
- MIC [18]: > 64 µM
- MIC [19]: > 64 µM
- MIC [20]: > 64 µM
- MIC [21]: > 64 µM
- MFC [2]: > 64 µM
- MIC [22]: 64 µM (≈ 19.6 µg/mL)
- MIC [23]: > 64 µM
- MIC [24]: 8 µM (≈ 2.45 µg/mL)
- MIC [25]: 8 µM (≈ 2.45 µg/mL)
